Source: PubChem BioAssay
rRNA inh HTS: inhibits bacterial ribosomal RNA function over humanized ribosomes | 350,000 tested, 1.6% active | E. coli WT GFP vs humanized-ribosome RFP mutants, fluorescence, 24 h; hits give low values; DMSO median 0, no signal -100 | GFP signal change (wild-type ribosome), % (no concentration beside the values);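 active = significant combined selectivity score with lowered wild-type GFP, culture density cut under 30%, mutant RFP and density less affected; inactive = any of these conditions unmet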
RAD52 anneal inh: RAD52 (human) annealing inhibition; inhibition, % at 18.7 µM; P43351; recombinant RAD52 DNA annealing, FRET fluorescence; 360,000 tested, 0.46% active;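 active = every replicate showing at least 50% inhibition; inconclusive = mean inhibition at least 50% but not in every replicate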
Target sequence (P43351 whole entry, looked up): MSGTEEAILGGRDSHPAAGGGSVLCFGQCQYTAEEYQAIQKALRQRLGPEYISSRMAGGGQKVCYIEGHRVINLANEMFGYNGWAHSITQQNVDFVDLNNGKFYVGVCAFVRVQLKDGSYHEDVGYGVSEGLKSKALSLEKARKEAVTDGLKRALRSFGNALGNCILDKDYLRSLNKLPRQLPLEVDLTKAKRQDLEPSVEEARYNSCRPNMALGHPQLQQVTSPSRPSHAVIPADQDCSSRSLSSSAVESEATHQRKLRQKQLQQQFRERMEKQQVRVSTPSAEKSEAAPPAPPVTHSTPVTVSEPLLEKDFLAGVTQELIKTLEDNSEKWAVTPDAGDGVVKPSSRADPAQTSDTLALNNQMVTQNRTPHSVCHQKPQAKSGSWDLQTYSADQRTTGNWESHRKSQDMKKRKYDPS
RAD54 branch: blocks human RAD54 Holliday junction branch migration; FAM/BHQ fluorescence; inhibition, % at 10.4 µM; 360,000 tested, 0.14% active; AID 602329;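 active = mean normalized replicate activity at least 40 and at least half of replicates scoring 40 or more; inconclusive = only one of the two criteria met; inactive = mean below 40 and under half of replicates reaching 40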;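 also: 0% = median of neutral control wells and 100% = median of positive control wells; inhibitors cause a drop in the FAM fluorescence signal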
XiGFP reactiv: activators of X-chromosome reactivation in mouse fibroblasts | XiGFP mouse fibroblasts, % GFP-positive cells imaging, 3 d; cells co-treated with 5-aza-dC sensitizer; scaled so ellipticine positive control = 100% | activation, % at 7.58 µM | 360,000 tested, 0.055% active | AID 743238;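 active = mean normalized replicate activation at least 10% and every replicate at or above 10%; inconclusive = only one of the two criteria met; inactive = mean below 10% and not all replicates reach 10%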;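 also: 0% = median of on-plate neutral control wells and 100% = ellipticine 6 µM median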
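Material: XiGFP fibroblasts, SV40-immortalized; Buffer or medium: DMEM containing 5-aza-dC; Compound dosing: single point; Times: 3 days compound exposure.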
PglD DTNB: PglD (C. jejuni) enzyme inhibition | purified PglD enzyme, DTNB colorimetric CoA detection | inhibition, % at 12.5 µM | 360,000 tested, 0.098% active; in the data active = inhibition above about 16%, passing the limit was not always enough; inconclusive = no clear call, values can overlap the other calls
E-selectin induc: induces E-selectin expression in human endothelial cells | activation, % at 7.58 µM | 260,000 tested, 0.37% active | AID 686992 | HUVEC E-selectin immunofluorescence imaging; normalized: neutral wells 0, TNF-alpha wells 100 | P16581;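 active = mean E-selectin-positive cell signal at least 10% of the positive control, reached in at least 60% of replicates, without over 20% cell loss; inconclusive = no rule given, readout overlaps actives, possibly toxicity-flagged; inactive = the rest, including those meeting only one limit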
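Read-out: % PE-positive cells | Test system: HUVEC | Doses: One compound dose added by pin transfer | Buffer or medium: EGM-2 over gelatin coat | Signal: Immunofluorescence imaging | Benchmarks: TNF-alpha, DMSO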
Rad54 DNA ctr: binds DNA, flagging false Rad54 inhibitor hits; shares compounds with RAD54 branch; Acridine orange-DNA displacement, fluorescence polarization, 20 min; AC50, µM (doses to about 35 µM), for inactives: at the highest dose activity change, negative = DNA binding; 460 tested, 8% active; AID 651673;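 active = signal drop giving an AC50 within twice the top valid tested concentration of each sample, actives reach about 35 µM in these data; inactive = activity opposite to expected, plus the rest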;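 also: polarization loss reports compound binding to salmon sperm DNA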
* marks the source's active call; other numbers are inactive results; i = inactive; ? = inconclusive; · = no result given. Only some compounds are listed: those with a hit (about 2% of all), similar ones and a draw of the others.

SMILES	rRNA inh HTS	RAD52 anneal inh	RAD54 branch	XiGFP reactiv	PglD DTNB	E-selectin induc	Rad54 DNA ctr
COc1ccc2c(c1)c1ncn(CCN3CCCCC3)c(=O)c1n2C	·	·	52.0*	·	-7.2	·	14.8%
COc1ccccc1C(=O)Nc1ccc2c(c1)OC[C@H](C)N(C(C)=O)C[C@@H](C)[C@H](OC)CN(C)C2=O	-3.3	-6.0	-8.3	0.0	3.6	-0.1	·
COc1ccccc1Cn1c(=S)[nH]c2ccc(Br)cc2c1=O	3.0	10.6	11.2	0.0	4.3	0.0	·
COc1ccc2cc3cc(C(=O)NCCCN4CCC(C)CC4)oc3nc2c1	·	·	58.3*	·	-3.4	·	-20.0%
O=C(O)c1cccnc1Sc1ccccc1Cl	5.6	-16.3	4.0	0.1	-1.7	·	·
CNC[C@H]1Oc2ccc(NS(=O)(=O)c3c(C)noc3C)cc2CC(=O)N([C@H](C)CO)C[C@H]1C	3.0	·	·	0.0	·	-0.6	·
COc1ccc(CCn2c(=N)c(C(=O)NCCN3CCOCC3)cc3c(=O)n4cccc(C)c4nc32)cc1OC	6.5	37.1	77.3*	-0.1	0.2	·	-4.4%
Cc1cccc(N2C(=S)NC3c4cc(Cl)ccc4OC2(C)C3C(=O)N(C)C)c1 (stereo unspecified)	-12.8	-4.4	·	-0.1	·	3.8	·
Cc1nc(-c2ccccn2)sc1C(=O)Nc1ccc(F)cc1	·	·	1.8	·	-0.2	·	·
Cc1c(-c2cc(Br)ccc2O)nc2cc3c(cc2c1C)OCO3	6.2	-20.8	?	0.0	-0.7	·	-23.5%
C[C@H](CO)N1C[C@H](C)[C@@H](CN(C)C(=O)c2ccc(F)cc2)Oc2cc(Br)ccc2S1(=O)=O	-5.4	-3.9	11.0	0.2	-2.8	0.0	·
CO[C@@H]1CN(C)C(=O)c2ccc(NC(=O)C3CCOCC3)cc2OC[C@H](C)N(C)C[C@H]1C	2.4	·	2.1	0.9	-4.1	3.7	·
CCOC(=O)c1c(NC(C)=O)sc2c(OCC(O)CNC(C)(C)C)c(Br)ccc12 (stereo unspecified)	·	·	?	0.0	-1.8	·	-12.0%
C[C@@H]1CN([C@@H](C)CO)C(=O)c2cc(NC(=O)Nc3ccc4c(c3)OCO4)ccc2O[C@@H](C)CCCCO[C@H]1CN(C)C	-2.1	0.3	-1.7	0.1	-0.3	0.9	·
CN1CCN(CCCNC(=O)c2cc3c(-c4ccc(Cl)cc4)nn(C)c3s2)CC1	3.6	28.0	61.4*	-0.1	-5.3	·	3.3%
CCCNC(=O)Nc1ccc2c(c1)C(=O)N(C)[C@@H]1CC[C@H](CC(=O)O)O[C@H]1CO2	3.0	·	-7.0	0.1	2.3	0.1	·
C[C@H]1CCCCO[C@H](CN(C)C(=O)c2ccccc2)[C@@H](C)CN([C@@H](C)CO)C(=O)c2cc(NS(C)(=O)=O)ccc2O1	-1.4	9.6	4.9	0.1	-1.2	-0.2	·
CCOC(=O)c1cnc2c(C)c(Cl)ccc2c1NCCCN1CCOCC1	-2.9	3.0	60.0*	0.0	-6.5	0.0	i
CN(C)CCN(C(=O)c1ccco1)c1nc2cc3c(cc2s1)OCCO3	-7.1	44.2	64.1*	0.1	4.0	0.3	2.1%
O=C(Nc1ccc2c(c1)OCO2)c1cc(-c2ccncc2)nc2ccccc12	-21.6*	12.4	?	0.6	1.2	·	2.8%
COc1ccc(CNC(=O)C[C@@H]2C[C@@H]3c4cc(NS(=O)(=O)c5ccc(F)cc5)ccc4O[C@@H]3[C@H](CO)O2)cc1	-4.4	-4.9	4.8	-0.1	0.6	-0.4	·
O=C(Nc1cccc(Cl)c1)c1cc(S(=O)(=O)N2CCOCC2)cs1	-5.4	-9.4	50.5*	0.4	-0.6	-1.5	-11.9%
COc1ccc(CN2CCN(c3nc4ccccc4s3)CC2)cc1	-1.8	-10.2	-4.2	0.1	-7.7	·	·
COc1cc(NC(=O)c2cccnc2Sc2ccc(C)c(C)c2)cc(OC)c1OC	·	·	?	0.2	-9.1	·	-2.5%
CO[C@H]1CN(C)C(=O)c2ccc(NC(=O)C3CC3)cc2OC[C@H](C)N(C(=O)c2cccnc2)C[C@@H]1C	1.9	-6.0	-0.1	0.2	2.5	0.6	·
SMILES	rRNA inh HTS	RAD52 anneal inh	RAD54 branch	XiGFP reactiv	PglD DTNB	E-selectin induc	Rad54 DNA ctr
COCCCN(C(=S)NC(=O)c1ccc(Br)cc1)c1c(N)n(Cc2ccccc2)c(=O)[nH]c1=O	1.4	-62.1	·	0.0	·	0.3	·
Cc1c(CN(C)C)c2c(n1C)C(=O)c1ccc(Br)cc1-2	·	·	70.9*	·	-0.8	·	i
Cc1nc2nc(C)c(C)nc2nc1C	12.1	-3.0	55.8*	0.2	3.1	0.6	9.8%
CO[C@@H]1CN(C)C(=O)c2cc(NC(=O)Nc3c(C)noc3C)ccc2OC[C@@H](C)NC[C@H]1C	2.8	-46.9	12.0	-0.1	0.0	1.9	·
CN1CCN(c2ccc(CNC(=O)C3Cc4c(-c5ccc(Cl)cc5)ccnc4O3)cc2)CC1 (stereo unspecified)	-25.0	42.6	?	0.2	-4.8	0.9	-11.4%
COC(=O)[C@@H]1[C@@H](CO)[C@@H]2Cn3c(ccc(-c4ccc(F)cc4)c3=O)[C@@H]2N1C(=O)C1CC1	2.0	15.0	7.8	0.5	-3.0	-0.1	·
O=C(O)c1cccnc1SC1CC(=O)N(CCc2ccccc2)C1=O (stereo unspecified)	12.9	0.6	5.0	·	4.2	·	·
COc1ccccc1-c1ccc(SCC(=O)NCc2ccc3c(c2)OCO3)nn1	-24.5	-22.6	·	0.2	·	-0.1	·
O=C(C[C@H]1CC[C@H]2[C@@H](COC[C@@H](O)CN2CC2CCOCC2)O1)N1CCOCC1	0.8	0.3	11.9	0.1	-0.8	0.0	·
C[C@@H]1CN([C@H](C)CO)S(=O)(=O)c2ccc(C#CC3CC3)cc2O[C@H]1CN(C)C(=O)CN(C)C	2.4	15.0	11.7	-0.4	1.6	-0.1	·
CCCNC(=O)Nc1ccc2c(c1)C(=O)N(C)C[C@H](OC)[C@H](C)CN(CCC(F)(F)F)[C@@H](C)CO2	-0.6	·	·	0.3	·	-0.1	·
CCOC(=O)Nc1c2ccccc2nc2ccccc12	-7.7	16.3	56.7*	0.7	-0.2	0.3	-13.4%
C[C@H]1CN([C@@H](C)CO)C(=O)c2cc(C#CC3(O)CCCC3)cnc2O[C@H]1CN(C)C(=O)Nc1ccc2c(c1)OCO2	2.7	15.1	2.8	0.0	-2.5	-0.2	·
CCCN(CCC)CCCNC(=O)c1cc2cc3ccc(OC)cc3nc2o1	·	·	?	·	5.5	·	-18.3%
Cc1cccn2c(=O)c3cc(C(=O)NCc4ccccc4)c(=N)n(CCCN4CCOCC4)c3nc12	9.0	32.4	61.1*	0.0	-9.6	·	-15.4%
O=C(NCCc1c[nH]c2ccccc12)c1ccc2[nH]c(=O)c(=O)[nH]c2c1	4.8	-8.0	6.5	0.2	0.6	·	·
Cc1cc(NCCCN(C)C)n2c(nc3ccccc32)c1C#N	-2.4	45.7	69.5*	0.1	-0.9	0.2	-13.5%
O=C(NCC[C@H]1CC[C@H](NC(=O)Nc2cc(F)ccc2F)[C@@H](CO)O1)Nc1ccc(F)cc1	-3.0	38.7	5.5	-0.2	-4.7	-0.1	·
